Measurements as given in ChEMBL document CHEMBL4138111, “Nanomolar anti-sickling compounds identified by ligand-based pharmacophore approach” (Eur J Med Chem, 2017).

Legend:
[1] = biological target: T1, Adenosine receptor A2b (Homo sapiens) (UniProt P29275); assay: Antagonist activity at Adenosine receptor subtype 2B in human RBC assessed as change in erythrocyte morphology at 10 uM incubated for 3 hrs with occasional gentle stirring for every 30 min measured for every 12 hrs by microscopic analysis relative to control; type: functional, cell-based; design: scale not given: the % may be the effect or the level left
T1 sequence (whole entry): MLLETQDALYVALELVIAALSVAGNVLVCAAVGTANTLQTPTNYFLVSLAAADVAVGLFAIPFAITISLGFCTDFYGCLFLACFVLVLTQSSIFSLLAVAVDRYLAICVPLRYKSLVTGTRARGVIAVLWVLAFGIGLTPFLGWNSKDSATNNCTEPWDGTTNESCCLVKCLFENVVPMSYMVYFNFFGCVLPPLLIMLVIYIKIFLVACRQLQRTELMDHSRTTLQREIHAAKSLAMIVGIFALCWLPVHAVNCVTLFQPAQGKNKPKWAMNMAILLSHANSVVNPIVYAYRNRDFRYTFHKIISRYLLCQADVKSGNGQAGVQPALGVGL
In short: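 RBCs come from sickle cell anemia patients, washed in 0.9% saline and diluted 1:10. Cells are exposed to compound at a single 10 µM final concentration for 3 h at 37 °C, stirred gently every 30 min, then given 2% sodium metabisulfite. Morphology is read by microscopy (40X) every 12 h, counting >500 erythrocytes from five random fields. Triplicate assays; MRS1754 (10 µM) is the reference antagonist.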

J774 = assay: Cytotoxicity against mouse J774 cells assessed as cell viability up to 100 uM after 72 hrs by AlamarBlue assay; type: cell-based; conditions: j774, 72 h
In short: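 J774 murine macrophage-like cells are seeded at 2 × 10^5 cells/well in DMEM with 10% FBS and gentamycin and incubated 2 h at 37 °C, 5% CO2. Compounds are added at five concentrations (6.25-100) for 72 h, in 5% DMSO/saline vehicle. Alamar Blue is then added for 12 h more, with absorbance read at 570 and 600 nm. Gentian violet serves as positive control. Triplicates, three experiments.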

[2] = biological target: T1, Adenosine receptor A2b (Homo sapiens); assay: Antagonist activity at Adenosine receptor subtype 2B in human RBC assessed as inhibition of NECA-induced-sickling effect by measuring change in erythrocyte morphology preincubated for 3 hrs with occasional gentle stirring for every 30 min followed by incubated for 2 to 12 hrs under normoxic/hypoxic condition measured for every 12 hrs by microscopic analysis; type: functional, cell-based
In short: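 Patient SCA erythrocytes are treated as in the EC50 sickling assay. Compounds are tested at three concentrations (0.03-1) against six NECA concentrations (0.001-1000). Sickling is scored by microscopy. NECA EC50 is determined with and without compound, and the dose ratio is derived from these. pKb is obtained by Schild analysis as log[DR−1] − log[B]. Mean ± SD of five experiments.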

Adenosine receptor = Adenosine receptor (Homo sapiens, UniProt P30542+P29275+P0DMS8+P29274); assay: Antagonist activity at Adenosine receptor in human RBC assessed as change in erythrocyte morphology incubated for 3 hrs with occasional gentle stirring for every 30 min measured for every 12 hrs by microscopic analysis; type: cell-based
In short: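 Erythrocytes from sickle cell anemia patients are separated by centrifugation (5 min, 16,000 g, 4 °C), washed three times in 0.9% saline and diluted 1:10 in saline. Cells are held with compound at 37 °C for 3 h, then challenged with 2% sodium metabisulfite. Sickled cells (>500 cells, five fields, 40X) are counted. Seven concentrations (0.001-100) are tested. EC50 comes from biphasic nonlinear regression with Hill slopes fixed at 1.0. Mean ± SD of five experiments, each in triplicate.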

Compound	Activity [1] [%]	Activity (J774)	inhibition [2]	pKb [2]	pEC50 (Adenosine receptor)
CCCc1cc(O)nc(SC(C)C(=O)Nc2cc(C)no2)n1 (stereo not drawn)	> 70	Non-Toxic	Dose-dependent effect	9.45	
CCCn1c(=O)c2[nH]c(-c3ccc(OCC(=O)Nc4ccc(C#N)cc4)cc3)nc2n(CCC)c1=O	54		Dose-dependent effect	8.68	
CC(OC(=O)c1nccnc1N)C(=O)NCc1ccc2c(c1)OCO2 (stereo not drawn)	> 70		Dose-dependent effect	9.54	
CC(C)c1noc(OCC(=O)NCc2ccc3c(c2)OCO3)n1	> 70		Dose-dependent effect	7.99	4.21
O=C(CN1CCOC(Cn2cncn2)C1)Nc1cccnc1 (stereo not drawn)	> 70	Non-Toxic	Dose-dependent effect	8.31	5.29
Cc1cc(NC(=O)CNc2ccc3c(c2)OC(F)(F)O3)on1	> 70		Dose-dependent effect	7.38	5.06
